Reference: ChEMBL document CHEMBL2401666, “Structure-based design of novel HCV NS5B thumb pocket 2 allosteric inhibitors with submicromolar gt1 replicon potency: discovery of a quinazolinone chemotype” (Bioorg Med Chem Lett, 2013)

How the values were obtained:
[1] = Half life in rat liver microsomes at 2 uM; format: ADME, Microsome
[2] = Half life in human liver microsomes at 2 uM; format: ADME, Microsome
[3] = Permeability across apical to basolateral side in human Caco2 cells at 10 uM; format: ADME, cell-based; settings: Caco-2, read-out: permeability
Method in brief: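 Caco-2 monolayer, apical-to-basolateral transport at 10 µM across a pH 6.8–7.4 gradient; apparent permeability in cm/s ×10^-6.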

[4] = Lipophilicity, log D of the compound at pH 7.4; format: physicochemical; settings: buffer

half-life at 2 µM [1] | half-life at 2 µM [2] | Papp A→B at 10 µM [3] | logD [4] | Structure (SMILES)
1.53 h | 1.98 h | 17 ×10⁻⁶ cm/s |  | CC(C)N(c1ccc(Oc2ccccc2C(F)(F)F)cc1C(=O)O)C(=O)[C@H]1CC[C@H](C)CC1
 |  |  | 1.8 | COc1ccc2c(c1)c(=O)ncn2Cc1ccc(F)cc1F
 |  |  | 3 | O=c1ncn(Cc2ccc(F)cc2F)c2ccc(Oc3ccncc3C(F)(F)F)cc12
0.433 h | 1.33 h | 11 ×10⁻⁶ cm/s | 3.5 | COc1ccnc(Oc2ccc3c(c2)c(=O)ncn3Cc2ccc(F)cc2F)c1C(F)(F)F
 |  |  | 3 | O=c1ncn(Cc2c(F)cc(F)cc2F)c2ccc(Oc3cnccc3C(F)(F)F)cc12
0.367 h | > 5 h | 11 ×10⁻⁶ cm/s | 2.9 | O=c1ncn(Cc2c(F)cc(F)cc2F)c2ccc(Oc3cccnc3C(F)(F)F)cc12
 |  |  | 4.2 | O=c1ncn(Cc2c(F)cc(F)cc2F)c2ccc(Oc3ccccc3C(F)(F)F)cc12
 |  |  | 3.2 | O=c1ncn(Cc2c(F)cc(F)cc2F)c2ccc(Oc3ccccc3)cc12
0.25 h | 1.4 h | 7.9 ×10⁻⁶ cm/s | 3.3 | COc1ccnc(Oc2ccc3c(c2)c(=O)ncn3Cc2c(F)cc(F)cc2F)c1C(F)(F)F
1 h | 1.15 h | 19 ×10⁻⁶ cm/s |  | CC(C)N(c1ccc(Oc2ncccc2C(F)(F)F)cc1C(=O)O)C(=O)[C@H]1CC[C@H](C)CC1
 |  |  | 2.5 | O=c1nc[nH]c2ccc(Oc3ncccc3C(F)(F)F)cc12
 |  |  | 3.3 | O=c1ncn(CC2CCCC2)c2ccc(Oc3ncccc3C(F)(F)F)cc12
 |  |  | 3.7 | Cc1ccc(Cn2cnc(=O)c3cc(Oc4ncccc4C(F)(F)F)ccc32)cc1
1 h | 1.55 h | 7.1 ×10⁻⁶ cm/s |  | O=c1ncn(Cc2ccc(Br)cc2F)c2ccc(Oc3ncccc3C(F)(F)F)cc12
0.25 h | 0.75 h | 8.4 ×10⁻⁶ cm/s | 3.8 | Cc1ccc(Cn2cnc(=O)c3cc(Oc4ncccc4C(F)(F)F)ccc32)c(F)c1
0.517 h | 1.83 h | 13 ×10⁻⁶ cm/s |  | O=c1ncn(Cc2ccc(F)cc2F)c2ccc(Oc3ncccc3C(F)(F)F)cc12
0.633 h | 2.05 h | 12 ×10⁻⁶ cm/s | 3.3 | O=c1ncn(Cc2c(F)cc(F)cc2F)c2ccc(Oc3ncccc3C(F)(F)F)cc12
 |  |  | 3.9 | O=c1ncn(Cc2ccc(F)cc2F)c2cc(F)c(Oc3ncccc3C(F)(F)F)cc12
